In ChEMBL document CHEMBL1212834, “Pyrido[2,3-b]pyrazines, discovery of TRPV1 antagonists with reduced potential for the formation of reactive metabolites” (Bioorg Med Chem Lett, 2010):
Calls of active or inactive are those of the source. The calls are words filed in the database; no cut-off is given here.

What was measured:
[1] = species: Rattus norvegicus; details: 20 mg/kg
[2] = biological target: Transient receptor potential cation channel subfamily V member 1 (Homo sapiens, UniProt Q8NER1); assay: Antagonist activity at human TRPV1 assessed as inhibition of capsaicin-induced receptor activation by FLIPR assay; assay type: functional
Chain of Transient receptor potential cation channel subfamily V member 1 (Homo sapiens, UniProt Q8NER1) (Q8NER1 whole entry): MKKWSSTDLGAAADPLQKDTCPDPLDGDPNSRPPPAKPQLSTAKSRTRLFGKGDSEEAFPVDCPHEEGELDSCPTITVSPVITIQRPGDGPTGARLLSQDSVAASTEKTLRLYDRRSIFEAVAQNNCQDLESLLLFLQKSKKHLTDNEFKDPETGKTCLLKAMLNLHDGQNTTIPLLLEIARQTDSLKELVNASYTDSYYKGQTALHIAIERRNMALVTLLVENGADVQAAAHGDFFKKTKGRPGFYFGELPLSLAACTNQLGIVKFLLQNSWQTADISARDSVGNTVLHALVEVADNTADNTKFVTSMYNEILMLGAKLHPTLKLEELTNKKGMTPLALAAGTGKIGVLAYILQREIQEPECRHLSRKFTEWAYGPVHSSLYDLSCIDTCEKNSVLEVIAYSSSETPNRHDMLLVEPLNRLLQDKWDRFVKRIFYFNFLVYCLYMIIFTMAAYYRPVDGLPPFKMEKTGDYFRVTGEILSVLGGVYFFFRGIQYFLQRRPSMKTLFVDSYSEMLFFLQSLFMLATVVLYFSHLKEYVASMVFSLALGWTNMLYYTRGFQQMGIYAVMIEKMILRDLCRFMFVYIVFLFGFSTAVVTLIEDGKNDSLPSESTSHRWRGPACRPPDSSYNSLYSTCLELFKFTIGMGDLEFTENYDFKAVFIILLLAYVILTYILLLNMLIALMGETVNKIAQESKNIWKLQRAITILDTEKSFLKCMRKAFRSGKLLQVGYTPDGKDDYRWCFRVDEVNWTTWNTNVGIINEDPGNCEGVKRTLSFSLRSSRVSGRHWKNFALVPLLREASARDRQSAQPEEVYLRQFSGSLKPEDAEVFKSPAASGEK
Method in brief: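 Human TRPV1 activated by capsaicin; inhibition read by FLIPR. IC50 is the mean of ≥3 experiments.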

[3] = Metabolic stability in rat liver microsomes assessed as compound remaining after 10 min; assay type: ADME, Microsome; details: read-out: Stability
[4] = test system: Liver microsomes; assay: Metabolic stability in human liver microsomes assessed per mg of protein after 1 hr
[5] = biological target: Transient receptor potential cation channel subfamily V member 1 (Rattus norvegicus, UniProt O35433); assay type: functional, tissue-based, Sprague-Dawley, Dorsal root ganglion
Chain of Transient receptor potential cation channel subfamily V member 1 (Rattus norvegicus, UniProt O35433) (O35433 whole entry): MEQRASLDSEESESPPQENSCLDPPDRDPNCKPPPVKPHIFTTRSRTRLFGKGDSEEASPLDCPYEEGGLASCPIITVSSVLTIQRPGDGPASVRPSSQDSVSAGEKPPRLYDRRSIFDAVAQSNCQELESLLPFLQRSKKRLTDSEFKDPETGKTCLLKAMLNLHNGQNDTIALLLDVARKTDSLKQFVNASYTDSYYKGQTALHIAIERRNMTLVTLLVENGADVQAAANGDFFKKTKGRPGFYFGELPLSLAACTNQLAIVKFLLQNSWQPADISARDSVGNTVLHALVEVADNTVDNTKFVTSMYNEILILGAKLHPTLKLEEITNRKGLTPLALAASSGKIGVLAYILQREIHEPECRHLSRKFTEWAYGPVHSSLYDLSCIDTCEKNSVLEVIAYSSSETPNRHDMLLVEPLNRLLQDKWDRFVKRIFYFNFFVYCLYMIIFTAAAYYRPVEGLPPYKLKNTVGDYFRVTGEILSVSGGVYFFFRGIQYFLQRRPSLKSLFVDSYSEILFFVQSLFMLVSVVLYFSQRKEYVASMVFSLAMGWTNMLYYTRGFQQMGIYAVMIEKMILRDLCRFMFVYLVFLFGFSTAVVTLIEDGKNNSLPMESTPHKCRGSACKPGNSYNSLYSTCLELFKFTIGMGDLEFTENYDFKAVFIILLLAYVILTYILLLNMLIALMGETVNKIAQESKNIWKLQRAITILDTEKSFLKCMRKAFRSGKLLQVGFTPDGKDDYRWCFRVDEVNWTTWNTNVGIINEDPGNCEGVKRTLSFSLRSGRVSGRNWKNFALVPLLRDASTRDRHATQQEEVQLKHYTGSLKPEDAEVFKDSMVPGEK

[6] = test system: Rattus norvegicus; assay: Antiinflammatory activity in Sprague-Dawley rat assessed as inhibition of carrageenan-induced thermal hyperalgesia at 3 mg/kg, po administered 3.5 hrs after carrageenan challenge measured after 5 hrs; assay type: functional
Method in brief: (§1)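 Rat carrageenan-induced thermal hyperalgesia. Dosed orally as a suspension in 0.5% methocel; % inhibition reported at each dose.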

[7] = test system: Rattus norvegicus; assay: Plasma concentration in Sprague-Dawley rat carrageenan-induced thermal hyperalgesia model at 1 mg/kg, po; assay type: ADME, organism-based; set-up: dose 1 mg/kg, route oral; details: in vivo
Method in brief: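 Plasma sampled immediately after the carrageenan thermal hyperalgesia experiment, following oral dosing as a suspension in 0.5% methocel.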

[8] = test system: Rattus norvegicus; assay: Antiinflammatory activity in Sprague-Dawley rat assessed as inhibition of carrageenan-induced thermal hyperalgesia at 1 mg/kg, po administered 3.5 hrs after carrageenan challenge measured after 5 hrs; assay type: functional
Method in brief: as §1

[9] = test system: Rattus norvegicus; assay: Plasma concentration in Sprague-Dawley rat carrageenan-induced thermal hyperalgesia model at 3 mg/kg, po; assay type: ADME, organism-based; set-up: dose 3 mg/kg, route oral; details: in vivo
Method in brief: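 Rats given compound orally as a suspension in 0.5% methocel in the carrageenan-induced thermal hyperalgesia model. Plasma sampled immediately after the CITH experiment.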

[10] = Inhibition of MAOB
[11] = test system: Rattus norvegicus; assay: Antiinflammatory activity in Sprague-Dawley rat assessed as inhibition of carrageenan-induced thermal hyperalgesia at 0.3 mg/kg, po administered 3.5 hrs after carrageenan challenge measured after 5 hrs; assay type: functional
Method in brief: as §1

SMILES | IC50 [2] [nM] | IC50 [5] | other results
COc1ccc2cc([C@H](C)C(=O)O)ccc2c1 | – | – | inhibition [1]: Active
N#Cc1nc(Nc2ccnc3nc(-c4ncccc4C(F)(F)F)ccc23)ncc1C(F)(F)F | 25.4 | Not Active | –
FC(F)(F)c1ccc(Nc2ccnc3nc(-c4ncccc4C(F)(F)F)ccc23)nc1 | – | – | concentration [7]: 300 nM; inhibition in vivo at 3 mg/kg [6]: 115%; remaining at 10 min [3]: 100%; Stability [4]: 169 pmol; IC50 ([5]; read-out: IC50): 3.2 nM; inhibition in vivo at 1 mg/kg [8]: 66%; concentration [9]: 1400 nM; INH [10]: 2.2 nM
NC(=O)c1ccnc(-c2ccc3c(Nc4ccc(C(F)(F)F)cn4)ccnc3n2)c1C(F)(F)F | 13 | Not Active | –
FC(F)(F)c1ccc(Nc2ccnc3nc(-c4ncc(Br)cc4C(F)(F)F)cnc23)nc1 | 30 | Not Active | –
C[C@@H]1CN(c2ncccc2C(F)(F)F)CCN1C(=O)Nc1ccc(C(F)(F)F)cc1 | – | – | INH [10]: 17 nM
FC(F)(F)c1cnc(Nc2ccnc3nc(-c4ncccc4C(F)(F)F)ccc23)nc1Cl | 81 | Not Active | –
O=C(O)c1cnc(-c2cnc3c(Nc4ccc(C(F)(F)F)cn4)ccnc3n2)c(C(F)(F)F)c1 | 27 | Not Active | –
N#Cc1cnc(-c2cnc3c(Nc4ccc(C(F)(F)F)cn4)ccnc3n2)c(C(F)(F)F)c1 | 15 | Not Active | –
FC(F)(F)c1ccc(Nc2ccnc3nc(-c4ncncc4C(F)(F)F)ccc23)nc1 | 134 | Not Active | –
FC(F)(F)c1ccc(Nc2ccnc3nc(-c4ncccc4C(F)(F)F)cnc23)nc1 | 0.2 | Not Active | inhibition in vivo at 0.3 mg/kg [11]: 85%; inhibition in vivo at 3 mg/kg [6]: 134%; remaining at 10 min [3]: 100%; Stability [4]: < 5 pmol

Further molecules by falling IC50 [2], results first:

IC50 [2] [nM] | IC50 [5] | SMILES | other results
1450 | Not Active | O=C(O)c1nc(Nc2ccnc3nc(-c4ncccc4C(F)(F)F)ccc23)ncc1C(F)(F)F | –
607 | Not Active | O=C(O)c1ccnc(-c2ccc3c(Nc4ccc(C(F)(F)F)cn4)ccnc3n2)c1C(F)(F)F | –
161 | Not Active | FC(F)(F)c1ccc(Nc2ccnc3nc(-c4ccncc4C(F)(F)F)ccc23)nc1 | –
48.7 | Not Active | NC(=O)c1nc(Nc2ccnc3nc(-c4ncccc4C(F)(F)F)ccc23)ncc1C(F)(F)F | –
47 | Not Active | FC(F)(F)c1csc(Nc2ccnc3nc(-c4ncccc4C(F)(F)F)ccc23)n1 | –
12 | Not Active | FC(F)(F)c1ccc(Nc2ccnc3nc(-c4ncsc4C(F)(F)F)ccc23)nc1 | remaining at 10 min [3]: 100%; Stability [4]: 356 pmol
8.4 | – | FC(F)(F)c1ccc(Nc2ccnc3nc(-c4nnccc4C(F)(F)F)ccc23)nc1 | IC50 ([5]; read-out: IC50): 7.1 nM
5.5 | – | FC(F)(F)c1cnc(Nc2ccnc3nc(-c4ncccc4C(F)(F)F)ccc23)cn1 | IC50 ([5]; read-out: IC50): 6.3 nM
4.4 | – | FC(F)(F)c1cnc(Nc2ccnc3nc(-c4ncccc4C(F)(F)F)ccc23)nc1 | inhibition in vivo at 3 mg/kg [6]: 78%; remaining at 10 min [3]: 100%; Stability [4]: 204 pmol; IC50 ([5]; read-out: IC50): 4.6 nM
